Reference: ChEMBL document CHEMBL1145814, “Antiretroviral activity of semisynthetic derivatives of glycopeptide antibiotics” (J Med Chem, 2003)
Values after ≈ are worked out from the molar mass of the structure shown.

What was measured:
[1] = tested on: Human immunodeficiency virus 1; experiment: Effective concentration of compound required to protect human T-lymphocytic cells against the cytopathogenicity of HIV-1; format: functional, organism-based; details: Human immunodeficiency virus 1
[2] = tested on: Human immunodeficiency virus 2; experiment: Concentration required to protect human T-lymphocytic cells against the cytopathogenicity of HIV-2; format: functional, organism-based; details: Human immunodeficiency virus 2
[3] = species: Mus musculus; experiment: Effective concentration of compound required to protect C3H/3T3 embryo murine fibroblasts against the MSV induced transformation; format: functional, organism-based; details: Mus musculus, C3H/3T3
Outline: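 Monolayer murine embryo fibroblast C3H/3T3 cultures were infected with Moloney murine sarcoma virus at 75 focus-forming units and cultured with test compound. Transformation was examined microscopically on day 6 postinfection. EC50 is the concentration protecting cells against MSV-induced transformation by 50%.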

[4] = tested on: L1210; experiment: Inhibitory concentration of compound against proliferation of murine lukemia cells L1210 was determined; format: functional, cell-based; details: Mus musculus
Outline: (§1)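 (5–7.5) × 10^4 cells per well were incubated with test compound at 37 °C in a humidified CO2 atmosphere. L1210 murine leukemia cells grew for 48 h, and CEM and Molt4/clone 8 human lymphocytes grew for 72 h. Cells were then counted with a Coulter counter. IC50 is the concentration inhibiting proliferation by 50%.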

[5] = tested on: CCRF-CEM; experiment: Inhibitory concentration against proliferation of human T-lymphocytic (CEM) cells; format: functional, cell-based; details: Homo sapiens, CCRF-CEM; outline: as §1
[6] = tested on: MOLT-4; experiment: Inhibitory concentration of compound against proliferation of human T-lymphocytic cells MOLT-4/C8 was determined; format: functional, cell-based; outline: as §1
[7] = species: Mus musculus; experiment: Minimal inhibitory concentration required to cause a microscopic detectable alteration of C3H/3T3 embryo murine fibroblast cell morphology; format: functional
Outline: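 Uninfected C3H/3T3 murine embryo fibroblast cultures were exposed to test compound and checked microscopically for changes in cell morphology. The MIC is the concentration causing a microscopically detectable alteration of morphology.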

Row | SMILES | EC50 [1] | EC50 [2] | IC50 [4] | IC50 [5] | IC50 [6] | EC50 [3] | MIC [7]
1 | CCCCCCCCCCNCc1c(O)cc2c(c1O)-c1cc(ccc1O)[C@H]1NC(=O)[C@@H]3NC(=O)[C@H](CC(N)=O)NC(=O)[C@H](NC(=O)[C@@H](CC(C)C)NC)[C@H](O)c4ccc(c(Cl)c4)Oc4cc3cc(c4O[C@@H]3O[C@H](CO)[C@@H](O)[C@H](O)[C@H]3O[C@H]3C[C@](C)(N)[C@@H](O)[C@H](C)O3)Oc3ccc(cc3)[C@@H](O[C@H]3C[C@](C)(N)[C@@H](O)[C@H](C)O3)[C@H](NC1=O)C(=O)N[C@@H]2C(=O)O | > 20 µM | > 20 µM | 19 µM | 24 µM | 27 µM | – | –
2 | CNC(=O)[C@H]1NC(=O)[C@H]2NC(=O)[C@H](NC(=O)[C@@H]3NC(=O)[C@H](CC(N)=O)NC(=O)[C@H](NC(=O)[C@@H](CC(C)C)NC)[C@H](O)c4ccc(c(Cl)c4)Oc4cc3cc(c4O[C@@H]3O[C@H](CO)[C@@H](O)[C@H](O)[C@H]3O[C@H]3C[C@](C)(N)[C@@H](O)[C@H](C)O3)Oc3ccc(cc3)[C@H]2O[C@H]2C[C@](C)(N)[C@@H](O)[C@H](C)O2)c2ccc(O)c(c2)-c2c(O)cc(O)cc21 | > 250 µM | > 250 µM | > 500 µM | > 500 µM | > 500 µM | – | –
3 | CN[C@@H](CC(C)C)C(=O)NC1C(=O)N[C@@H](CC(N)=O)C(=O)NC2C(=O)NC3C(=O)NC(C(=O)N[C@@H](C(=O)O)c4cc(O)cc(O)c4-c4cc3ccc4O)C(O)c3ccc(cc3)Oc3cc2cc(c3O)Oc2ccc(cc2Cl)C1O (some centres undefined) | 50 µM | > 250 µM | > 500 µM | > 500 µM | > 500 µM | > 100 µM | > 100 µM
4 | CN[C@@H](CC(C)C)C(=O)NC1C(=O)N[C@@H](CC(N)=O)C(=O)NC2C(=O)NC3C(=O)NC(C(=O)N[C@@H](C(=O)O)c4cc(O)cc(O)c4-c4cc3ccc4O)C(O)c3ccc(c(Cl)c3)Oc3cc2cc(c3O)Oc2ccc(cc2Cl)C1O (some centres undefined) | 65 µM | > 250 µM | > 500 µM | > 500 µM | > 500 µM | > 100 µM | > 100 µM
5 | COC(=O)[C@@H]1NC(=O)C2NC(=O)C(NC(=O)C(NC(=O)OC(C)(C)C)c3cc(Oc4ccc(CC(NC(=O)OCc5ccccc5)C(=O)O)cc4Cl)c(O)c(c3)Oc3ccc(cc3Cl)C2O)c2ccc(O)c(c2)-c2c1cc(O)c(CNC1C3CC4CC(C3)CC1C4)c2O (some centres undefined) | 17 µM | 11 µM | 95 µM | 240 µM | 122 µM | 26 µM | > 100 µM
6 | CN(Cc1ccc(Cl)cc1)Cc1c(O)cc2c(c1O)-c1cc(ccc1O)C1NC(=O)C3NC(=O)C4NC(=O)C(Cc5ccc(c(Cl)c5)Oc5cc3cc(c5O)Oc3ccc(cc3Cl)C(O)C(NC1=O)C(=O)N[C@H]2C(=O)O)NC(=O)C(N)c1ccc(O)c(c1)Oc1cc(O)cc4c1 (some centres undefined) | 17 µM | 20 µM | > 100 µM | > 100 µM | > 100 µM | 11 µM | > 100 µM
7 | CN[C@H](CC(C)C)C(=O)N[C@H]1C(=O)N[C@@H](CC(N)=O)C(=O)N[C@H]2C(=O)N[C@H]3C(=O)N[C@H](C(=O)N[C@H](C(=O)NCc4ccc(-c5ccc(Cl)cc5)cc4)c4cc(O)cc(O)c4-c4cc3ccc4O)[C@H](O[C@H]3C[C@](C)(N)[C@@H](O)[C@H](C)O3)c3ccc(cc3)Oc3cc2cc(c3O[C@@H]2O[C@H](CO)[C@@H](O)[C@H](O)[C@H]2O[C@H]2C[C@](C)(N)[C@@H](O)[C@H](C)O2)Oc2ccc(cc2Cl)[C@H]1O | > 10 µM | > 10 µM | 15 µM | 8.6 µM | 7.7 µM | > 0.8 µM | 4 µM (≈ 7.03 µg/mL)
8 | CNC1C(=O)NC2Cc3ccc(cc3)Oc3cc4cc(c3O[C@@H]3O[C@@H](C(=O)O)[C@@H](O)[C@H](O)[C@@H]3N)Oc3ccc(cc3Cl)C(O)C3NC(=O)C(NC(=O)C4NC(=O)C(NC2=O)c2cc(cc(O)c2Cl)Oc2cc1ccc2O)c1ccc(O)c(c1)-c1c(O[C@H]2O[C@H](CO)[C@@H](O)[C@@H](O)[C@@H]2O)cc(O)cc1[C@H](C(=O)O)NC3=O (some centres undefined) | > 250 µM | > 250 µM | > 500 µM | > 500 µM | > 500 µM | > 100 µM | > 100 µM
9 | CCCCc1ccc(CN2CCN(Cc3c(O)cc4c(c3O)-c3cc(ccc3O)C3NC(=O)C5NC(=O)C6NC(=O)C(Cc7ccc(cc7)Oc7cc5cc(c7OC5OC(C(=O)O)C(O)C(O)C5N)Oc5ccc(cc5Cl)C(O)C(NC3=O)C(=O)N[C@H]4C(=O)O)NC(=O)C(NC)c3ccc(O)c(c3)Oc3cc(O)c(Cl)c6c3)CC2)cc1 (some centres undefined) | 20 µM | > 50 µM | 20 µM | 106 µM | > 50 µM | 6.9 µM | 100 µM (≈ 163 µg/mL)
10 | NC1C(=O)NC2Cc3ccc(c(Cl)c3)Oc3cc4cc(c3O)Oc3ccc(cc3Cl)C(O)C3NC(=O)C(NC(=O)C4NC(=O)C(NC2=O)c2cc(O)cc(c2)Oc2cc1ccc2O)c1ccc(O)c(c1)-c1c(O)cc(O)cc1[C@H](C(=O)O)NC3=O (some centres undefined) | 17 µM | 20 µM | > 500 µM | > 500 µM | > 500 µM | 25 µM | > 100 µM

The next lines start with results.

Row | EC50 [1] | EC50 [2] | IC50 [4] | IC50 [5] | IC50 [6] | SMILES | EC50 [3] | MIC [7]
11 | 13 µM | 6 µM | 22 µM | 104 µM | 25 µM | O=C(NC1C(=O)NC2Cc3ccc(c(Cl)c3)Oc3cc4cc(c3O)Oc3ccc(cc3Cl)C(O)C3NC(=O)C(NC(=O)C4NC(=O)C(NC2=O)c2cc(O)cc(c2)Oc2cc1ccc2O)c1ccc(O)c(c1)-c1c(O)cc(O)cc1[C@H](C(=O)O)NC3=O)OC12CC3CC(CC(C3)C1)C2 (some centres undefined) | 9.8 µM | > 20 µM
12 | 10 µM | 15 µM | 192 µM | 108 µM | 108 µM | O=CC(=O)c1[nH]c2ccccc2c1NC1C(=O)NC2Cc3ccc(c(Cl)c3)Oc3cc4cc(c3O)Oc3ccc(cc3Cl)C(O)C3NC(=O)C(NC(=O)C4NC(=O)C(NC2=O)c2cc(O)cc(c2)Oc2cc1ccc2O)c1ccc(O)c(c1)-c1c(O)cc(O)cc1[C@H](C(=O)O)NC3=O (some centres undefined) | 4.4 µM | > 100 µM
13 | 4 µM | 5.5 µM | > 100 µM | > 100 µM | > 100 µM | CNC(=O)[C@@H]1NC(=O)C2NC(=O)C(NC(=O)C3NC(=O)C(CC(N)=O)NC(=O)C(NC(=O)C(CC(C)C)NC)C(O)c4ccc(c(Cl)c4)Oc4cc3cc(c4O)Oc3ccc(cc3)C2O)c2ccc(O)c(c2)-c2c1cc(O)c(CN1CCN(Cc3ccc(-c4ccccc4)cc3)CC1)c2O (some centres undefined) | 12 µM | > 100 µM
14 | 13 µM | 20 µM | > 250 µM | > 250 µM | > 250 µM | CNC(=O)[C@@H]1NC(=O)C2NC(=O)C(NC(=O)C3NC(=O)C(CC(N)=O)NC(=O)C(N)C(O)c4ccc(c(Cl)c4)Oc4cc3cc(c4O)Oc3ccc(cc3)C2O)c2ccc(O)c(c2)-c2c1cc(O)c(CNC1C3CC4CC(C3)CC1C4)c2O (some centres undefined) | 14 µM | > 100 µM
15 | 5 µM | > 10 µM | 20 µM | 80 µM | 18 µM | CCCCOc1ccc(CNC2C(Oc3c4cc5cc3Oc3ccc(cc3Cl)C(O)C3NC(=O)C(NC(=O)C5NC(=O)C5NC(=O)C(Cc6ccc(cc6)O4)NC(=O)C(N(C)Cc4ccc(OCCCC)cc4)c4ccc(O)c(c4)Oc4cc(O)c(Cl)c5c4)c4ccc(O)c(c4)-c4c(O)cc(O)cc4[C@H](C(=O)NCCCN(C)C)NC3=O)OC(C(=O)NCCCN(C)C)C(O)C2O)cc1 (some centres undefined) | > 4 µM | 20 µM (≈ 37.6 µg/mL)
16 | 3.5 µM | 20 µM | 25 µM | 212 µM | 35 µM | CCCCc1ccc(CNC2C(Oc3c4cc5cc3Oc3ccc(cc3Cl)C(O)C3NC(=O)C(NC(=O)C5NC(=O)C5NC(=O)C(Cc6ccc(cc6)O4)NC(=O)C(NC)c4ccc(O)c(c4)Oc4cc(O)c(Cl)c5c4)c4ccc(O)c(c4)-c4c(cc(O)c(CN5CCN(Cc6ccc(-c7ccccc7)cc6)CC5)c4O)[C@H](C(=O)NCCCN(C)C)NC3=O)OC(C(=O)NCCCN(C)C)C(O)C2O)cc1 (some centres undefined) | > 4 µM | 20 µM (≈ 39.3 µg/mL)
17 | 15 µM | 17 µM | > 500 µM | > 500 µM | > 500 µM | CNC(=O)[C@@H]1NC(=O)C2NC(=O)C(NC(=O)C3NC(=O)C4NC(=O)C(Cc5ccc(c(Cl)c5)Oc5cc3cc(c5O)Oc3ccc(cc3Cl)C2O)NC(=O)C(N)c2ccc(O)c(c2)Oc2cc(O)cc4c2)c2ccc(O)c(c2)-c2c(O)cc(O)cc21 (some centres undefined) | > 20 µM | > 100 µM
18 | 6.5 µM | 12 µM | 500 µM | 402 µM | 225 µM | NCCCCCCCCCCNC(=O)[C@@H]1NC(=O)C2NC(=O)C(NC(=O)C3NC(=O)C4NC(=O)C(Cc5ccc(c(Cl)c5)Oc5cc3cc(c5O)Oc3ccc(cc3Cl)C2O)NC(=O)C(N)c2ccc(O)c(c2)Oc2cc(O)cc4c2)c2ccc(O)c(c2)-c2c(O)cc(O)cc21 (some centres undefined) | > 4 µM | 20 µM (≈ 27.1 µg/mL)
19 | 7 µM | 6 µM | 30 µM | 123 µM | 26 µM | NC1C(=O)NC2Cc3ccc(c(Cl)c3)Oc3cc4cc(c3O)Oc3ccc(cc3Cl)C(O)C3NC(=O)C(NC(=O)C4NC(=O)C(NC2=O)c2cc(O)cc(c2)Oc2cc1ccc2O)c1ccc(O)c(c1)-c1c(O)cc(O)cc1[C@H](C(=O)NC1C2CC4CC(C2)CC1C4)NC3=O (some centres undefined) | 2.1 µM | > 100 µM
